Measurements published in ChEMBL document CHEMBL3097989, “Antimicrobial activity of de novo designed cationic peptides against multi-resistant clinical isolates” (Eur J Med Chem, 2014).

What was measured:
[1] = test system: Staphylococcus saprophyticus; assay: Antibacterial activity against Staphylococcus saprophyticus M2981 clinical isolate expressing mecA gene by microdilution test; type: functional
Summary of the method: (§1)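 MIC by standard broth microdilution following CLSI recommendations, in Mueller Hinton broth supplemented with Ca²⁺ (20-25 mg/L) and Mg²⁺ (10-12.5 mg/L); ATCC reference strains included in the panel.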

Staphylococcus aureus [2] = assay: Antibacterial activity against Staphylococcus aureus P239 clinical isolate expressing ermC gene by microdilution test; type: functional; summary of the method: as §1
Klebsiella pneumoniae [3] = assay: Antibacterial activity against Klebsiella pneumoniae M9375 clinical isolate expressing blaCTX-M-2, blaTEM-1 and blaSHV-1 gene by microdilution test; type: functional
Summary of the method: (§2)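 MIC by standard broth microdilution following CLSI recommendations, in Mueller Hinton broth supplemented with Ca²⁺ (20-25mg/L) and Mg²⁺ (10-12.5mg/L); peptides tested against a panel of multi-resistant clinical isolates plus ATCC reference strains.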

Acinetobacter sp. [4] = assay: Antibacterial activity against Acinetobacter sp. M5277 clinical isolate expressing blaPER gene by microdilution test; type: functional; summary of the method: as §2
Escherichia coli [5] = assay: Antibacterial activity against Escherichia coli M5306 clinical isolate expressing blaPER-2, blaCTX-M-2 and blaTEM-1 gene by microdilution test; type: functional; summary of the method: as §2
Acinetobacter sp. [6] = assay: Antibacterial activity against Acinetobacter sp. M5179 clinical isolate expressing blaOXA-51 gene by microdilution test; type: functional; summary of the method: as §2
Staphylococcus aureus [7] = assay: Antibacterial activity against Staphylococcus aureus ATCC 29213 by microdilution test; type: functional; summary of the method: as §1
Pseudomonas aeruginosa [8] = assay: Antibacterial activity against Pseudomonas aeruginosa M5200 clinical isolate expressing blaVIM and blaGES-1 gene by microdilution test; type: functional; summary of the method: as §1
Klebsiella pneumoniae [9] = assay: Antibacterial activity against Klebsiella pneumoniae M5825 clinical isolate expressing blaGES-3 and blaCTX-M-2 gene by microdilution test; type: functional; summary of the method: as §2
Pseudomonas aeruginosa [10] = assay: Antibacterial activity against Pseudomonas aeruginosa M7525 clinical isolate expressing blaSPM gene by microdilution test; type: functional; summary of the method: as §1
Enterococcus faecium [11] = assay: Antibacterial activity against Enterococcus faecium M2304 clinical isolate expressing vanA gene by microdilution test; type: functional; summary of the method: as §2
Staphylococcus aureus [12] = assay: Antibacterial activity against Staphylococcus aureus M2832 clinical isolate expressing mecA gene by microdilution test; type: functional; summary of the method: as §1
Enterococcus faecium [13] = assay: Antibacterial activity against Enterococcus faecium M6261 by microdilution test; type: functional; summary of the method: as §2
Enterococcus faecalis [14] = assay: Antibacterial activity against Enterococcus faecalis ATCC 51299 clinical isolate expressing vanB gene by microdilution test; type: functional; summary of the method: as §2
Acinetobacter sp. [15] = assay: Antibacterial activity against Acinetobacter sp. PFAV1 clinical isolate expressing blaOXA-51, blaOXA-58 and blaPER gene by microdilution test; type: functional; summary of the method: as §2
[16] = Toxicity in human RBC assessed as hemolytic activity relative to control; type: cell-based, Erythrocyte; details: red blood cells (RBC), read-out: Activity
Summary of the method: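 Heparinized human whole blood diluted 3x in PBS and centrifuged 10 min at 1500 rpm, repeated three times. Cells resuspended to 10% (v/v), then diluted to about 0.5% (v/v). Peptides added at various concentrations for 30 min at 37 °C. Supernatant absorbance read at 550 nm. Lysis calculated against buffer (0%) and water (100%). Readings taken in triplicate and averaged.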

Staphylococcus hominis [17] = assay: Antibacterial activity against Staphylococcus hominis M2973 clinical isolate expressing mecA gene by microdilution test; type: functional; summary of the method: as §1
Enterococcus gallinarum = assay: Antibacterial activity against Enterococcus gallinarum M2685 clinical isolate expressing vanC1 and vanA gene by microdilution test; type: functional; summary of the method: as §2
Klebsiella pneumoniae [18] = assay: Antibacterial activity against Klebsiella pneumoniae M13540 clinical isolate expressing blaKPC-2 gene by microdilution test; type: functional; summary of the method: as §2
Klebsiella pneumoniae [19] = assay: Antibacterial activity against Klebsiella pneumoniae M1803 clinical isolate expressing blaPER-2, blaCTX-M-2, blaTEM-1, blaSHV and blaOXA-9 gene by microdilution test; type: functional; summary of the method: as §2
Staphylococcus warneri = assay: Antibacterial activity against Staphylococcus warneri M6823 clinical isolate expressing mecA gene by microdilution test; type: functional; summary of the method: as §1
Enterococcus faecium [20] = assay: Antibacterial activity against Enterococcus faecium PZAP95 by microdilution test; type: functional; summary of the method: as §2
Staphylococcus aureus [21] = assay: Antibacterial activity against Staphylococcus aureus M6784 clinical isolate expressing mecA gene by microdilution test; type: functional; summary of the method: as §1
Klebsiella pneumoniae [22] = assay: Antibacterial activity against Klebsiella pneumoniae M11245 clinical isolate expressing blaKPC-2 and blaPER-2 gene by microdilution test; type: functional; summary of the method: as §2
Staphylococcus hominis [23] = assay: Antibacterial activity against Staphylococcus hominis M2967 clinical isolate expressing mecA gene by microdilution test; type: functional; summary of the method: as §1
Escherichia coli [24] = assay: Antibacterial activity against Escherichia coli PNEU23 clinical isolate expressing blaOXA-GIII and blaTEM-1 gene by microdilution test; type: functional; summary of the method: as §2
Klebsiella pneumoniae [25] = assay: Antibacterial activity against Klebsiella pneumoniae M7647 clinical isolate expressing blaVIM, blaCTX-M-2, blaTEM-1 and blaSHV-1 gene by microdilution test; type: functional; summary of the method: as §2
Acinetobacter sp. [26] = assay: Antibacterial activity against Acinetobacter sp. M7978 clinical isolate expressing blaIMP-1 gene by microdilution test; type: functional; summary of the method: as §2
Enterococcus faecalis [27] = assay: Antibacterial activity against Enterococcus faecalis M4992 clinical isolate expressing vanA gene by microdilution test; type: functional; summary of the method: as §2
Enterococcus faecalis [28] = assay: Antibacterial activity against Enterococcus faecalis M4899 clinical isolate expressing vanB gene by microdilution test; type: functional; summary of the method: as §2
Enterococcus faecium [29] = assay: Antibacterial activity against Enterococcus faecium M2664 clinical isolate expressing vanA gene by microdilution test; type: functional; summary of the method: as §2
Enterococcus faecium [30] = assay: Antibacterial activity against Enterococcus faecium M2619 clinical isolate expressing vanB gene by microdilution test; type: functional; summary of the method: as §2
Escherichia coli [31] = assay: Antibacterial activity against Escherichia coli M7859 clinical isolate expressing blaCIT gene by microdilution test; type: functional; summary of the method: as §2
Staphylococcus aureus [32] = assay: Antibacterial activity against Staphylococcus aureus P28 clinical isolate expressing ermA gene by microdilution test; type: functional; summary of the method: as §1
Klebsiella pneumoniae [33] = assay: Antibacterial activity against Klebsiella pneumoniae M9885 clinical isolate expressing blaKPC-2 gene by microdilution test; type: functional; summary of the method: as §2
[34] = test system: Staphylococcus epidermidis; assay: Antibacterial activity against Staphylococcus epidermidis M2921 clinical isolate expressing mecA gene by microdilution test; type: functional; summary of the method: as §1
Klebsiella pneumoniae [35] = assay: Antibacterial activity against Klebsiella pneumoniae M9310 clinical isolate expressing blaCTX-M-2, blaTEM-1 and blaSHV-1 gene by microdilution test; type: functional; summary of the method: as §2
[36] = test system: Staphylococcus haemolyticus; assay: Antibacterial activity against Staphylococcus haemolyticus M3014 by microdilution test; type: functional; summary of the method: as §1
Pseudomonas aeruginosa [37] = assay: Antibacterial activity against Pseudomonas aeruginosa M7907 clinical isolate expressing blaPER gene by microdilution test; type: functional; summary of the method: as §1
Acinetobacter sp. [38] = assay: Antibacterial activity against Acinetobacter sp. M9665 clinical isolate expressing blaOXA-51 gene by microdilution test; type: functional; summary of the method: as §2
Acinetobacter sp. [39] = assay: Antibacterial activity against Acinetobacter sp. M7489 clinical isolate expressing blaOXA-51 and blaTEM gene by microdilution test; type: functional; summary of the method: as §2
Acinetobacter sp. [40] = assay: Antibacterial activity against Acinetobacter sp. M9013 clinical isolate expressing blaOXA-51 and blaIMP gene by microdilution test; type: functional; summary of the method: as §2
Klebsiella pneumoniae [41] = assay: Antibacterial activity against Klebsiella pneumoniae M9170 clinical isolate expressing blaOXA-GIII gene by microdilution test; type: functional; summary of the method: as §2
Staphylococcus aureus [42] = assay: Antibacterial activity against Staphylococcus aureus M4046 clinical isolate expressing mecA gene by microdilution test; type: functional; summary of the method: as §1
Escherichia coli [43] = assay: Antibacterial activity against Escherichia coli PABC11 clinical isolate expressing blaCTX-M-2 gene by microdilution test; type: functional; summary of the method: as §2
Enterococcus faecalis [44] = assay: Antibacterial activity against Enterococcus faecalis M4449 clinical isolate expressing vanA gene by microdilution test; type: functional; summary of the method: as §2
Enterococcus faecalis [45] = assay: Antibacterial activity against Enterococcus faecalis M6383 clinical isolate expressing vanA gene by microdilution test; type: functional; summary of the method: as §2

- MIC90 [1]: 8 µg/mL
- MIC90 (Staphylococcus aureus [2]): 64 µg/mL
- MIC90 (Klebsiella pneumoniae [3]): 64 µg/mL
- MIC90 (Acinetobacter sp. [4]): 8 µg/mL
- MIC90 (Escherichia coli [5]): 4 µg/mL
- MIC90 (Acinetobacter sp. [6]): 32 µg/mL
- MIC90 (Staphylococcus aureus [7]): 64 µg/mL
- MIC90 (Pseudomonas aeruginosa [8]): 64 µg/mL
- MIC90 (Klebsiella pneumoniae [9]): 8 µg/mL
- MIC90 (Pseudomonas aeruginosa [10]): 64 µg/mL
- MIC90 (Enterococcus faecium [11]): 16 µg/mL
- MIC90 (Staphylococcus aureus [12]): 128 µg/mL
- MIC90 (Enterococcus faecium [13]): 16 µg/mL
- MIC90 (Enterococcus faecalis [14]): 256 µg/mL
- MIC90 (Acinetobacter sp. [15]): 16 µg/mL
- MIC90 (Staphylococcus hominis [17]): 4 µg/mL
- MIC90 (Enterococcus gallinarum): 16 µg/mL
- MIC90 (Klebsiella pneumoniae [18]): 16 µg/mL
- MIC90 (Klebsiella pneumoniae [19]): 32 µg/mL
- MIC90 (Staphylococcus warneri): 8 µg/mL
- MIC90 (Enterococcus faecium [20]): 16 µg/mL
- MIC90 (Staphylococcus aureus [21]): 32 µg/mL
- MIC90 (Klebsiella pneumoniae [22]): 16 µg/mL
- MIC90 (Staphylococcus hominis [23]): 8 µg/mL
- MIC90 (Escherichia coli [24]): 32 µg/mL
- MIC90 (Klebsiella pneumoniae [25]): 32 µg/mL
- MIC90 (Acinetobacter sp. [26]): 8 µg/mL
- MIC90 (Enterococcus faecalis [27]): 128 µg/mL
- MIC90 (Enterococcus faecalis [28]): 128 µg/mL
- MIC90 (Enterococcus faecium [29]): 8 µg/mL
- MIC90 (Enterococcus faecium [30]): 16 µg/mL
- MIC90 (Escherichia coli [31]): 32 µg/mL
- MIC90 (Staphylococcus aureus [32]): 64 µg/mL
- MIC90 (Klebsiella pneumoniae [33]): 64 µg/mL
- MIC90 [34]: 8 µg/mL
- MIC90 (Klebsiella pneumoniae [35]): 16 µg/mL
- MIC90 (Pseudomonas aeruginosa [37]): 64 µg/mL
- MIC90 (Acinetobacter sp. [38]): 32 µg/mL
- MIC90 (Acinetobacter sp. [39]): 16 µg/mL
- MIC90 (Acinetobacter sp. [40]): 8 µg/mL
- MIC90 (Klebsiella pneumoniae [41]): 32 µg/mL
- MIC90 (Staphylococcus aureus [42]): 128 µg/mL
- MIC90 (Escherichia coli [43]): 32 µg/mL
- MIC90 (Enterococcus faecalis [44]): 128 µg/mL
- MIC90 (Enterococcus faecalis [45]): 128 µg/mL
Substance: H-GLLKKWLKKWKEFKRIVGY-NH2
- hemolysis [16]: 39.8%
- MIC90 [36]: 8 µg/mL
